# Measurements taken from ChEMBL document CHEMBL1125075, “Synthesis of a new class of 2,3-dihydro-2-oxo-1H-benzimidazole-1-carboxylic acid derivatives as highly potent 5-HT3 receptor antagonists” (J Med Chem, 1990).
# Key:
# [1] = biological target: T1, Serotonin 3 (5-HT3) receptor (Rattus norvegicus, UniProt P35563+Q9JJ16); assay: Concentration that inhibits the binding of radioligand, [3H]-ICS 205930, to 5-hydroxytryptamine 3 receptor from rat cortex
# T1 sequence (P35563 whole entry): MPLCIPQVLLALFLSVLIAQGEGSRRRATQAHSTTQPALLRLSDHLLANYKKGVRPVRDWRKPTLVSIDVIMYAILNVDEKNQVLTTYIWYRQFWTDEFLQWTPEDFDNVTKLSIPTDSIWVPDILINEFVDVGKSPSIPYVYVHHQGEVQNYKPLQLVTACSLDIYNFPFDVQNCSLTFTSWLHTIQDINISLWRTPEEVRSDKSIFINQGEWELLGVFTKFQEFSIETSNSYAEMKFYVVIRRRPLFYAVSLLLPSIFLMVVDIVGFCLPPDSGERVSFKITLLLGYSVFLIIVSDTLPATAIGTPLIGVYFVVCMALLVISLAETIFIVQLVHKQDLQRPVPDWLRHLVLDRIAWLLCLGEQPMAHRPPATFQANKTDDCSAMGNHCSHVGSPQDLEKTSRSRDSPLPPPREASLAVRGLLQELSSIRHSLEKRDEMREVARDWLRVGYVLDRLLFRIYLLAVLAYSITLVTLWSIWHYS
# T1 sequence (Q9JJ16 whole entry): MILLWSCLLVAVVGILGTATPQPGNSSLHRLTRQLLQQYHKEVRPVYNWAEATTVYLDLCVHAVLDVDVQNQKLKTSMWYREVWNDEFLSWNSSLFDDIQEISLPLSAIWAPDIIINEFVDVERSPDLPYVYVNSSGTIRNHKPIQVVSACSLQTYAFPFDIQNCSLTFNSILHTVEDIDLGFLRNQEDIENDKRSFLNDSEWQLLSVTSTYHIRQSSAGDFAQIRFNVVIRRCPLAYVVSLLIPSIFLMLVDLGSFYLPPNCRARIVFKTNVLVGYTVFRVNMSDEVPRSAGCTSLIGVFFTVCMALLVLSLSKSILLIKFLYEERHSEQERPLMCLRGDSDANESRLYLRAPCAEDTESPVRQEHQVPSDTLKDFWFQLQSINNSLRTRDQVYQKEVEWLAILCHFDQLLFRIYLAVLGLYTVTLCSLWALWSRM
# Method in brief: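 Rat cerebral cortex P2 fraction homogenised in 50 mM Tris·HCl pH 7.4 with 0.1% ascorbate, 4 mM CaCl2 and 10 μM pargyline, about 500 μg/mL protein. Incubated with 0.5–2.0 nM [3H]ICS 205930 (82.7 Ci/mmol) and a range of test concentrations, 30 °C for 30 min. Nonspecific binding with 10 μM reference antagonist; GF/B filtration; triplicate; Ki by computer fit.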
# Rattus norvegicus = assay: Effective dose that causes 50% reduction of serotonin effect in rats intravenously; format: functional
# Method in brief: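 Rat 5-HT-induced von Bezold-Jarisch reflex. ED50 is the antagonist dose giving 50% reduction of the serotonin effect, calculated by linear regression. Means with 95% confidence limits.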
# [2] = Rattus norvegicus, iv, read-out: ED50
Compound,Ki [1],ED50 (Rattus norvegicus; [2]),ED50 (Rattus norvegicus)
CN1[C@@H]2CC[C@H]1C[C@@H](OC(=O)c1c[nH]c3ccccc13)C2 [TROPISETRON],1.71 nM,0.0021 µmol/kg,
CN1CCC(OC(=O)n2c(=O)[nH]c3ccccc32)CC1,> 1000 nM,> 3 µmol/kg,
CN1C2CCCC1CC(OC(=O)n1c(=O)[nH]c3ccccc31)C2.O=C(O)CC(O)(CC(=O)O)C(=O)O (configuration not stated),> 1000 nM,,>3000 nM/kg
CN1C2CCCC1CC(NC(=O)n1c(=O)[nH]c3ccccc31)C2 (configuration not stated),130 nM,,905 nM/kg
CC(=O)c1ccc2[nH]c(=O)n(C(=O)OC3CC4CCC(C3)N4C)c2c1 (configuration not stated),> 1000 nM,> 3 µmol/kg,
O=C(NC1CC2CCC(C1)N2Cc1ccccc1)n1c(=O)[nH]c2ccccc21 (configuration not stated),> 1000 nM,> 3 µmol/kg,
CCn1c(=O)n(C(=O)OC2CC3CCC(C2)N3C)c2ccccc21 (configuration not stated),18 nM,0.0097 µmol/kg,
CN1C2CCCC1CC(OC(=O)n1c(=O)[nH]c3ccccc31)C2.Cl (configuration not stated),2.17 nM,,10.8 nM/kg
O=C(OC1CC2CCC(C1)N2Cc1ccccc1)n1c(=O)[nH]c2ccccc21 (configuration not stated),> 1000 nM,> 3 µmol/kg,
Cc1ccc2c(c1)[nH]c(=O)n2C(=O)OC1CC2CCC(C1)N2C (configuration not stated),> 1000 nM,> 3 µmol/kg,
Cc1cc2[nH]c(=O)n(C(=O)OC3CC4CCC(C3)N4C)c2cc1C (configuration not stated),> 1000 nM,> 3 µmol/kg,
O=C(OC1CN2CCC1CC2)n1c(=O)[nH]c2ccccc21 (configuration not stated),16.3 nM,0.8 µmol/kg,
CN1C2CCCC1CC(NC(=O)n1c(=O)[nH]c3ccccc31)C2.Cl (configuration not stated),1.53 nM,,1.1 nM/kg
CN1C2CCC1CC(NC(=O)n1c(=O)[nH]c3ccccc31)C2 (configuration not stated),3.75 nM,,1 nM/kg
Cc1cccc2[nH]c(=O)n(C(=O)OC3CC4CCC(C3)N4C)c12 (configuration not stated),306 nM,> 3 µmol/kg,
O=C(OC1CCNCC1)n1c(=O)[nH]c2ccccc21,72.4 nM,0.487 µmol/kg,
CC1CC(OC(=O)n2c(=O)[nH]c3ccccc32)CC(C)N1C (configuration not stated),> 1000 nM,> 3 µmol/kg,
CN1CC2CCC1CC2OC(=O)n1c(=O)[nH]c2ccccc21.Cl (configuration not stated),> 1000 nM,,>3000 nM/kg
CN1CC2CCC1CC2OC(=O)n1c(=O)[nH]c2ccccc21.O=C(O)CC(O)(CC(=O)O)C(=O)O (configuration not stated),,,18.9 nM/kg
CN1C2CCC1CC(OC(=O)n1c(=O)n(C)c3ccccc31)C2 (configuration not stated),12 nM,0.038 µmol/kg,
C[N+]1(C)C2CCC1CC(OC(=O)n1c(=O)[nH]c3ccccc31)C2 (configuration not stated),33.6 nM,0.0093 µmol/kg,

Compound,Ki [1],ED50 (Rattus norvegicus; [2]),ED50 (Rattus norvegicus)
Cc1cccc2c1[nH]c(=O)n2C(=O)OC1CC2CCC(C1)N2C (configuration not stated),7.94 nM,0.0301 µmol/kg,
CN1[C@@H]2CC[C@H]1C[C@@H](OC(=O)c1cc(Cl)cc(Cl)c1)C2 [BEMESETRON],24.4 nM,0.195 µmol/kg,
COc1ccc2c(c1)[nH]c(=O)n2C(=O)OC1CC2CCC(C1)N2C (configuration not stated),> 1000 nM,> 3 µmol/kg,
O=C(OC12CCN(CC1)CC2)n1c(=O)[nH]c2ccccc21,> 1000 nM,> 3 µmol/kg,
O=C(NC1CN2CCC1CC2)n1c(=O)[nH]c2ccccc21 (configuration not stated),2.07 nM,0.0035 µmol/kg,
CN1C2CCC1CC(OC(=O)n1c(=O)[nH]c3cc(C(F)(F)F)ccc31)C2 (configuration not stated),> 1000 nM,> 3 µmol/kg,
CN1C2CCC1CC(OC(=O)n1c(=O)[nH]c3cc(F)ccc31)C2 (configuration not stated),26.2 nM,0.204 µmol/kg,
O=C(NC1CCN2CCCC1C2)n1c(=O)[nH]c2ccccc21 (configuration not stated),20.2 nM,0.289 µmol/kg,
CN(C(=O)n1c(=O)[nH]c2ccccc21)C1CC2CCCC(C1)N2C (configuration not stated),> 1000 nM,> 3 µmol/kg,
CN1C2CCC1CC(OC(=O)n1c(=O)[nH]c3ccccc31)C2.Cl (configuration not stated),> 1000 nM,,3982 nM/kg
COc1ccc2[nH]c(=O)n(C(=O)OC3CC4CCC(C3)N4C)c2c1 (configuration not stated),> 1000 nM,,
CN1C2CCC1CC(NC(=O)n1c(=O)[nH]c3ccccc31)C2.Cl (configuration not stated),> 1000 nM,,>3000 nM/kg
CN1C2CCCC1CC(NC(=O)n1c(=O)n(C)c3ccccc31)C2 (configuration not stated),0.89 nM,0.0015 µmol/kg,
CN1C2CCC1CC(NC(=O)n1c(=O)n(C)c3ccccc31)C2 (configuration not stated),1.7 nM,0.0054 µmol/kg,
CCn1c(=O)n(C(=O)NC2CC3CCC(C2)N3C)c2ccccc21 (configuration not stated),2.3 nM,0.0051 µmol/kg,
CN1C2CCC1CC(OC(=O)n1c(=O)[nH]c3ccc(F)cc31)C2 (configuration not stated),33.9 nM,0.062 µmol/kg,
CN1CCC(NC(=O)n2c(=O)[nH]c3ccccc32)CC1,436 nM,1.52 µmol/kg,
CN1C2CCC1CC(OC(=O)n1c(=O)[nH]c3ccccc31)C2 (configuration not stated),21.4 nM,,17.9 nM/kg
CCN1C2CCC1CC(OC(=O)n1c(=O)[nH]c3ccccc31)C2 (configuration not stated),> 1000 nM,> 3 µmol/kg,
CN1C2CCC1CC(OC(=O)n1c(=O)[nH]c3cc(Cl)ccc31)C2 (configuration not stated),> 1000 nM,> 3 µmol/kg,
CN1C2CCC1C(OC(=O)n1c(=O)[nH]c3ccccc31)C2 (configuration not stated),> 1000 nM,> 3 µmol/kg,
